In ChEMBL document CHEMBL1144743, “Identification of prostaglandin D2 receptor antagonists based on a tetrahydropyridoindole scaffold” (Bioorg Med Chem Lett, 2008):

Tests used:
[1] = Antagonist activity at PGD2 subtype 1 in human platelet rich plasma assessed as inhibition of PGD2-induced accumulation of cAMP; format: functional
In short: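 Blood from normal human volunteers; PRP prepared by centrifugation at 150g for 15 min. IBMX added (2 mM final) to block cAMP degradation. PRP samples preincubated 10 min at 37 °C with increasing compound concentrations in DMSO before PGD2 challenge. Reaction stopped with ethanol to lyse cells and extract cAMP. IC50 reported.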

[2] = Binding affinity to human recombinant PGD2 receptor subtype 1 by radioligand competition binding assay
In short: (§1)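 Radioligand competition binding on recombinant human receptors, DP1 or thromboxane TP receptor; Ki values reported.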

[3] = target: T1, Thromboxane A2 receptor (Homo sapiens, UniProt P21731); assay: Binding affinity to human recombinant TP receptor by radioligand competition binding assay; in short: as §1
T1 sequence (P21731 whole entry): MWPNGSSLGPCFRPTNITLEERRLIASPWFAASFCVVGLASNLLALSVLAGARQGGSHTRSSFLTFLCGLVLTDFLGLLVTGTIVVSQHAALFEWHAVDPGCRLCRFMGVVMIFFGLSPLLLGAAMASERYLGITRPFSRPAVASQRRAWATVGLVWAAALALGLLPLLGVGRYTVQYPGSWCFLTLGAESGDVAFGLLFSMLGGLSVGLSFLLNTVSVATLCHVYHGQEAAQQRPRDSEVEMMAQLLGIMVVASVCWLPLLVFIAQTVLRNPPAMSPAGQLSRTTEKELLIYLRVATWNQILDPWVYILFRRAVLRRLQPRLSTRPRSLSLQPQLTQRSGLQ

[4] = Bioavailability in rat; format: ADME, organism-based; conditions: in vivo
[5] = Half life in rat; format: ADME, organism-based; conditions: in vivo
[6] = target: T2, Prostaglandin D2 receptor 2 (Homo sapiens, UniProt Q9Y5Y4); assay: Binding affinity to CRTH2 receptor
T2 sequence (Q9Y5Y4 whole entry): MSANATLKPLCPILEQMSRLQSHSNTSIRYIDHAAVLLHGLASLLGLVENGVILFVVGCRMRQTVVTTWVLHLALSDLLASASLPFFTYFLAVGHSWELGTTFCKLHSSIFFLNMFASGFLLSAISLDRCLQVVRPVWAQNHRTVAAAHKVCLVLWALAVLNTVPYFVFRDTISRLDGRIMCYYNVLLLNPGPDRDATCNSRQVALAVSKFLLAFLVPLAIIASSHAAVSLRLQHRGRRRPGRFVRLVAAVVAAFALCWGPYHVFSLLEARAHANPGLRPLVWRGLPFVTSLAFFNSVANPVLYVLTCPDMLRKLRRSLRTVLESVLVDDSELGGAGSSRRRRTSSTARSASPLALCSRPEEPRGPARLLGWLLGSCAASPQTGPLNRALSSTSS

[7] = target: T3, Prostaglandin E2 receptor EP1 subtype (Homo sapiens, UniProt P34995); assay: Binding affinity to EP1 receptor
T3 sequence (P34995 whole entry): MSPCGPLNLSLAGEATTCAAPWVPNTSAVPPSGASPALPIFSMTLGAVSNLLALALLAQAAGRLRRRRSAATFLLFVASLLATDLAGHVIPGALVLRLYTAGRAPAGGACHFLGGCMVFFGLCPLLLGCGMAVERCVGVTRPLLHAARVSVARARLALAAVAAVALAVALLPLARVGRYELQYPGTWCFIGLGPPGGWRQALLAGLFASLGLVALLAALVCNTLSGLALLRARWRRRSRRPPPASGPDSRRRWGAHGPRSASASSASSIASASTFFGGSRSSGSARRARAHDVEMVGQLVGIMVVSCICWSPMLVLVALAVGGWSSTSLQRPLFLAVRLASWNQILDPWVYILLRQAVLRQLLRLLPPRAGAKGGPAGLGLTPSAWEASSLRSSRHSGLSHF

[8] = target: Prostaglandin E2 receptor EP2 subtype (Homo sapiens, UniProt P43116); assay: Binding affinity to EP2 receptor
[9] = target: T4, Prostaglandin E2 receptor EP3 subtype (Homo sapiens, UniProt P43115); assay: Binding affinity to EP3 receptor
T4 sequence (P43115 whole entry): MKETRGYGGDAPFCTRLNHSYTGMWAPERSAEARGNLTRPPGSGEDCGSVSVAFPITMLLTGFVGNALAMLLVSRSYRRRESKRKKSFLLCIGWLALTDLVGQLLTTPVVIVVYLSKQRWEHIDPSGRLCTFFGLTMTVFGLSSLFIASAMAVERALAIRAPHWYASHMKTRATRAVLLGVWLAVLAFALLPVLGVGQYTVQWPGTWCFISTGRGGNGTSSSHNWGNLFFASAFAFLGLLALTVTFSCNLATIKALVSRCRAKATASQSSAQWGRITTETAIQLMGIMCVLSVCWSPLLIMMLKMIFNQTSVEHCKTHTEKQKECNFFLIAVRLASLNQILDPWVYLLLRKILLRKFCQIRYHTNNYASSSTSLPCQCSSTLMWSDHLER

[10] = target: Prostaglandin E2 receptor EP4 subtype (Homo sapiens, UniProt P35408); assay: Binding affinity to EP4 receptor
[11] = target: Prostaglandin F2-alpha receptor (Homo sapiens, UniProt P43088); assay: Binding affinity to FP receptor
[12] = target: Prostacyclin receptor (Homo sapiens, UniProt P43119); assay: Binding affinity to IP receptor
Chain of Prostacyclin receptor (P43119 whole entry): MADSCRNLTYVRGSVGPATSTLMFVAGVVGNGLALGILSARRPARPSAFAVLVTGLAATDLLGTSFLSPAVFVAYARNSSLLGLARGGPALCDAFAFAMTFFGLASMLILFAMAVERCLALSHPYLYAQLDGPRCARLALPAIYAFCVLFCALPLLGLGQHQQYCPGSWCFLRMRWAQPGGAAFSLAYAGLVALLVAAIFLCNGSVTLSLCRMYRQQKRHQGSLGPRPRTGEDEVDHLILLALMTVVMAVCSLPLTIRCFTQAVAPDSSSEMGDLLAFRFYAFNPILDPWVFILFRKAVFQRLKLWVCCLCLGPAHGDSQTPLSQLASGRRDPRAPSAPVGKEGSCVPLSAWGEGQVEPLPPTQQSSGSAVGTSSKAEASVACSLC

Chain of Prostaglandin E2 receptor EP4 subtype (P35408 whole entry): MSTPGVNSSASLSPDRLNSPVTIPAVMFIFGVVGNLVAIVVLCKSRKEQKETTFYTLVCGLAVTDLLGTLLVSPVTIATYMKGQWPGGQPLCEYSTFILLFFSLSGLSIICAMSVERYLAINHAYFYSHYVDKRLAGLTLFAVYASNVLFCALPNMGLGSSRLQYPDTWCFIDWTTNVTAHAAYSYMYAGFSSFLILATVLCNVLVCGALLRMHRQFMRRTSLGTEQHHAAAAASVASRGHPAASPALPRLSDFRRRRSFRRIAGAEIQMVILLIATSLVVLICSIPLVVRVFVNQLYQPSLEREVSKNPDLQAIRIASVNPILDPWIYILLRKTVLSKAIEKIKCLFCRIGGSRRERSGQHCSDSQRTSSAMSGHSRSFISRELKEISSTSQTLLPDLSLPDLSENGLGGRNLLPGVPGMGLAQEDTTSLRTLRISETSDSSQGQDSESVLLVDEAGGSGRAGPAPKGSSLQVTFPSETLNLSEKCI
Chain of Prostaglandin F2-alpha receptor (P43088 whole entry): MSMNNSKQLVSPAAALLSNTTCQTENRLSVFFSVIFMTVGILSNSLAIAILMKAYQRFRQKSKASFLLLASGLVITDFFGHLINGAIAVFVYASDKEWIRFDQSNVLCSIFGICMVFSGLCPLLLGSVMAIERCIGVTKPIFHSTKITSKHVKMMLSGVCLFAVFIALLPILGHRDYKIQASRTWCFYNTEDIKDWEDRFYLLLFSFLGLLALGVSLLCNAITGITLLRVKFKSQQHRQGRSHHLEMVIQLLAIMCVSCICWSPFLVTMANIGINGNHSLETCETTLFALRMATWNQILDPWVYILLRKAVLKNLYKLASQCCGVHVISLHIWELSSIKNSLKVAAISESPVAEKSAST
Chain of Prostaglandin E2 receptor EP2 subtype (P43116 whole entry): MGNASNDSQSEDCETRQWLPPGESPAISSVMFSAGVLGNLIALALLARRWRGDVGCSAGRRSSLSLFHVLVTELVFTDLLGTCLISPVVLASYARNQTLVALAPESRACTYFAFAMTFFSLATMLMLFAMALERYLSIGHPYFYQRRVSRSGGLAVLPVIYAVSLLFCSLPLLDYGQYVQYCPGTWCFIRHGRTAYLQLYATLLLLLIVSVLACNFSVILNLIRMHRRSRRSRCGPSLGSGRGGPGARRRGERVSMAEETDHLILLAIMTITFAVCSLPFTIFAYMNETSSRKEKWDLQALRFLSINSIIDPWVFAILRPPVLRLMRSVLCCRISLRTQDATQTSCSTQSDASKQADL

## CSC(C)c1cc(F)cc2c1c(Sc1ccc(Cl)cc1)c1n2CCC1CC(=O)O (stereo not given)
[1]
  IC50: 0.0041 µM
[2]
  Ki: 0.0016 µM
[3]
  Ki: 0.0275 µM

## CS(=O)(=O)c1cc(F)cc2c1c(C(=O)c1ccc(Cl)cc1)c1n2CCCC1CC(=O)O (stereo not given)
[1]
  IC50: 0.0046 µM
[4]
  bioavailability: 100%
[5]
  half-life: 4.4 h
[2]
  Ki: 0.003 µM
[3]
  Ki: 0.513 µM

## O=C(O)CC1CCn2c1c(Sc1ccc(Cl)cc1)c1ccc(F)cc12 (stereo not given)
[2]
  Ki: 0.132 µM
[3]
  Ki: 0.017 µM

## CS(=O)(=O)c1cc(F)cc2c1c(C(=O)c1ccc(Cl)cc1)c1n2CCCCC1CC(=O)O (stereo not given)
[1]
  IC50: 0.0052 µM
[2]
  Ki: 0.0014 µM
[3]
  Ki: 0.675 µM

## CS(=O)(=O)c1cc(F)cc2c1c(-c1cccc(-c3ccccc3)c1)c1n2CCC1CC(=O)O (stereo not given)
[1]
  IC50: 0.0316 µM
[2]
  Ki: 0.0017 µM
[3]
  Ki: 0.31 µM

## CS(=O)(=O)c1cc(F)cc2c1c(C(=O)c1ccc(Cl)cc1)c1n2CCC[C@@H]1CC(=O)O
[1]
  IC50: 0.0046 µM
[6]
  Ki: 19.2 µM
[7]
  Ki: 0.142 µM
[8]
  Ki: 3.4 µM
[9]
  Ki: 5.06 µM
[10]
  Ki: > 16.5 µM
[11]
  Ki: 21.1 µM
[12]
  Ki: > 21.2 µM
[2]
  Ki: 0.001 µM
[3]
  Ki: 0.168 µM

## CS(=O)(=O)c1cc(F)cc2c1c(Sc1ccc(Cl)cc1)c1n2CCC1CC(=O)O (stereo not given)
[1]
  IC50: 0.0104 µM
[2]
  Ki: 0.0013 µM
[3]
  Ki: 0.226 µM

## O=C(O)CC1CCn2c1c(Sc1ccc(Cl)cc1)c1c(C3CC3)cc(F)cc12 (stereo not given)
[2]
  Ki: 0.0057 µM
[3]
  Ki: 0.136 µM

## CS(=O)(=O)c1cc(F)cc2c1c(CCc1ccc(Cl)cc1)c1n2CCC1CC(=O)O (stereo not given)
[2]
  Ki: 0.0189 µM
[3]
  Ki: 0.219 µM

## CC(=O)c1cc(F)cc2c1c(Sc1ccc(Cl)cc1)c1n2CCC1CC(=O)O (stereo not given)
[1]
  IC50: 0.101 µM
[2]
  Ki: 0.0036 µM
[3]
  Ki: 0.674 µM

## CC(O)c1cc(F)cc2c1c(Sc1ccc(Cl)cc1)c1n2CCC1CC(=O)O (stereo not given)
[1]
  IC50: 0.056 µM
[2]
  Ki: 0.0025 µM
[3]
  Ki: 0.273 µM

## CCS(=O)(=O)c1cc(F)cc2c1c(Sc1ccc(Cl)cc1)c1n2CCC1CC(=O)O (stereo not given)
[1]
  IC50: 0.034 µM
[2]
  Ki: 0.0023 µM
[3]
  Ki: 0.25 µM

## CS(=O)(=O)c1cc(F)cc2c1c(Cc1ccc(Cl)cc1)c1n2CCC1CC(=O)O (stereo not given)
[1]
  IC50: 0.0047 µM
[2]
  Ki: 0.0005 µM
[3]
  Ki: 0.0117 µM

## CC(C)c1cc(F)cc2c1c(Sc1ccc(Cl)cc1)c1n2CCC1CC(=O)O (stereo not given)
[1]
  IC50: 0.0086 µM
[2]
  Ki: 0.0024 µM
[3]
  Ki: 0.046 µM

## CS(=O)(=O)c1cc(F)cc2c1c(C(=O)c1ccc(Cl)cc1)c1n2CCC1CC(=O)O (stereo not given)
[2]
  Ki: 0.0069 µM
[3]
  Ki: 6.97 µM

## CS(=O)(=O)c1cc(F)cc2c1c(Sc1ccc(Cl)cc1F)c1n2CCC1CC(=O)O (stereo not given)
[1]
  IC50: 0.0321 µM
[2]
  Ki: 0.0035 µM
[3]
  Ki: 0.198 µM

## CS(=O)(=O)c1cc(F)cc2c1c(C(=O)c1ccc(Cl)cc1)c1n2CCC[C@H]1CC(=O)O
[7]
  Ki: 2.17 µM
[8]
  Ki: > 29.2 µM
[9]
  Ki: > 21.4 µM
[10]
  Ki: > 16.1 µM
[11]
  Ki: > 24.8 µM
[12]
  Ki: > 22.5 µM
[2]
  Ki: 0.036 µM
[3]
  Ki: 7.15 µM

## CC(c1ccc(Cl)cc1)c1c2n(c3cc(F)cc(S(C)(=O)=O)c13)CCC2CC(=O)O (stereo not given)
[2]
  Ki: 0.0147 µM
[3]
  Ki: 3.19 µM

## CS(=O)(=O)c1cc(F)cc2c1c(Sc1ccc(C(F)(F)F)cc1)c1n2CCC1CC(=O)O (stereo not given)
[1]
  IC50: 0.0292 µM
[2]
  Ki: 0.0018 µM
[3]
  Ki: 0.286 µM

## CCC(CC)c1cc(F)cc2c1c(Sc1ccc(Cl)cc1)c1n2CCC1CC(=O)O (stereo not given)
[1]
  IC50: 0.0216 µM
[2]
  Ki: 0.0081 µM
[3]
  Ki: 0.363 µM

## CCC(OC)c1cc(F)cc2c1c(Sc1ccc(Cl)cc1)c1n2CCC1CC(=O)O (stereo not given)
[1]
  IC50: 0.0067 µM
[2]
  Ki: 0.0011 µM
[3]
  Ki: 0.2 µM

## CS(=O)(=O)c1cc(F)cc2c1c(Sc1ccc3ccccc3c1)c1n2CCC1CC(=O)O (stereo not given)
[1]
  IC50: 0.04 µM
[2]
  Ki: 0.0012 µM
[3]
  Ki: 0.583 µM

## O=C(O)CC1CCn2c1c(Sc1ccc(Cl)cc1)c1c(Br)cc(F)cc12 (stereo not given)
[2]
  Ki: 0.0077 µM
[3]
  Ki: 0.017 µM

## CC(C)C(O)c1cc(F)cc2c1c(Sc1ccc(Cl)cc1)c1n2CCC1CC(=O)O (stereo not given)
[1]
  IC50: 0.509 µM
[2]
  Ki: 0.0079 µM
[3]
  Ki: 0.484 µM
